According to ChEMBL document CHEMBL3576850 (J Nat Prod, 2015):
≈ marks a conversion by molar mass, not a printed value. Calls of active or inactive are those of the source. No cut-off for these calls is given here.

Columns and labels:
[1] = molecular target: Pyruvate kinase PKM (Homo sapiens) (UniProt P14618); test: Inhibition of recombinant his-tagged human pyruvate kinase M1 expressed in Escherichia coli BL-21(DE3) using PEP as substrate at 10 uM after 5 mins by L-LDH coupled assay relative to control
Outline: (§1)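 His-tagged human PK isoform in a continuous rabbit muscle L-LDH-coupled assay, read as 340 nm absorbance change. Compounds added from DMSO, final DMSO ≤1%. Three measurements, each in triplicate.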

[2] = molecular target: Pyruvate kinase PKLR (Homo sapiens) (UniProt P30613); test: Inhibition of recombinant his-tagged human pyruvate kinase L expressed in Escherichia coli BL-21(DE3) using PEP as substrate at 10 uM after 5 mins by L-LDH coupled assay relative to control; outline: as §1
[3] = molecular target: Pyruvate kinase PKM (Homo sapiens) (UniProt P14618); test: Inhibition of recombinant his-tagged human pyruvate kinase M2 expressed in Escherichia coli BL-21(DE3) using PEP as substrate at 10 uM after 5 mins by L-LDH coupled assay relative to control; outline: as §1
[4] = molecular target: Pyruvate kinase PKLR (Homo sapiens) (UniProt P30613); test: Inhibition of recombinant his-tagged human pyruvate kinase R expressed in Escherichia coli BL-21(DE3) using PEP as substrate at 10 uM after 5 mins by L-LDH coupled assay relative to control; outline: as §1
[5] = Inhibition of recombinant his-tagged methicillin-resistant Staphylococcus aureus pyruvate kinase expressed in Escherichia coli BL-21(DE3) using PEP as substrate after 5 mins by L-LDH coupled assay
[6] = molecular target: Pyruvate kinase PKLR (Homo sapiens) (UniProt P30613); test: Inhibition of recombinant his-tagged human pyruvate kinase L expressed in Escherichia coli BL-21(DE3) using PEP as substrate at 5 uM after 5 mins by L-LDH coupled assay relative to control; outline: as §1
[7] = molecular target: Pyruvate kinase PKM (Homo sapiens) (UniProt P14618); test: Inhibition of recombinant his-tagged human pyruvate kinase M1 expressed in Escherichia coli BL-21(DE3) using PEP as substrate at 5 uM after 5 mins by L-LDH coupled assay relative to control; outline: as §1
[8] = molecular target: Pyruvate kinase PKLR (Homo sapiens) (UniProt P30613); test: Inhibition of recombinant his-tagged human pyruvate kinase R expressed in Escherichia coli BL-21(DE3) using PEP as substrate at 5 uM after 5 mins by L-LDH coupled assay relative to control; outline: as §1
[9] = molecular target: Pyruvate kinase PKM (Homo sapiens) (UniProt P14618); test: Inhibition of recombinant his-tagged human pyruvate kinase M2 expressed in Escherichia coli BL-21(DE3) using PEP as substrate at 5 uM after 5 mins by L-LDH coupled assay relative to control; outline: as §1
Staphylococcus aureus [10] = test: Antibacterial activity against methicillin-susceptible Staphylococcus aureus RN4220 by 2-fold serial broth microdilution method; type: functional
Staphylococcus aureus [11] = test: Antibacterial activity against methicillin-resistant Staphylococcus aureus 252 by 2-fold serial broth microdilution method; type: functional

Sequence of Pyruvate kinase PKM (Homo sapiens) (P14618 2-531 limits assumed): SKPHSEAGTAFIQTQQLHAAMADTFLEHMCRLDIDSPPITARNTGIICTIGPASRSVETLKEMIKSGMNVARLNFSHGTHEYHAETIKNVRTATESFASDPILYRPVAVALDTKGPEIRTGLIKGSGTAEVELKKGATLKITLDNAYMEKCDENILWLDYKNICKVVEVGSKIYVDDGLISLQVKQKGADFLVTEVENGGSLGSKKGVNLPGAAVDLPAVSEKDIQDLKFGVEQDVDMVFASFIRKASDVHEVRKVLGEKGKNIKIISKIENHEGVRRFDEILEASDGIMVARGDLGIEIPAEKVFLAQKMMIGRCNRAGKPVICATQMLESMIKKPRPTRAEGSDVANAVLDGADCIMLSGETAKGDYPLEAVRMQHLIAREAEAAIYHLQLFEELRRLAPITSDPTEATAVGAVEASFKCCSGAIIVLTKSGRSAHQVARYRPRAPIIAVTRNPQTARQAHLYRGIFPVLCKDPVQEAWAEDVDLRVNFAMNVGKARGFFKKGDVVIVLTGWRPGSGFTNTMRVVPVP
Sequence of Pyruvate kinase PKLR (Homo sapiens) (P30613 whole entry, looked up): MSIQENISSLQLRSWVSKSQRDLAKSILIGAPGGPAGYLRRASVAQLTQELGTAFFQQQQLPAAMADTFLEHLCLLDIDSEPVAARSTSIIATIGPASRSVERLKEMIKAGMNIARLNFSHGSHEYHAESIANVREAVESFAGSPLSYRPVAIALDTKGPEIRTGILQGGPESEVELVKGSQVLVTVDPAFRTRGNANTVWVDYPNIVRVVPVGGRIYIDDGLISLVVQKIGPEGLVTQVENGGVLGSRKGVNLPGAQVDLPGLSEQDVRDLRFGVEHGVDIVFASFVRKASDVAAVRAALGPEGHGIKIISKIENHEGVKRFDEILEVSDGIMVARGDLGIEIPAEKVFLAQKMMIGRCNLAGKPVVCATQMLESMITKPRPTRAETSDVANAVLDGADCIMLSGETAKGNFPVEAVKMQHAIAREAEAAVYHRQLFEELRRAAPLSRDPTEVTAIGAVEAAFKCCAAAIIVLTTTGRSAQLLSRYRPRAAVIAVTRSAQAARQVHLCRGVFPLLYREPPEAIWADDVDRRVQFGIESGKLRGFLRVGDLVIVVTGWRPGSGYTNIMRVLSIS

| Compound | inhibition [1] | inhibition [2] | inhibition [3] | inhibition [4] | IC50 [5] | inhibition [6] | inhibition [7] | inhibition [8] | inhibition [9] | MIC (Staphylococcus aureus [10]) | MIC (Staphylococcus aureus [11]) |
| --- | --- | --- | --- | --- | --- | --- | --- | --- | --- | --- | --- |
| O=C(c1nc(-c2c[nH]c3c(Cl)cccc23)c[nH]1)c1c[nH]c2c(Cl)cccc12 | inactive | inactive | inactive | inactive | 26000 nM |  |  |  |  |  |  |
| O=C(c1nc(-c2c[nH]c3cc(I)ccc23)c[nH]1)c1c[nH]c2cc(I)ccc12 |  |  |  |  | 3.3 nM | < 40% | 0% | < 40% | 0% |  |  |
| O=C(c1nc(-c2c[nH]c3cc(Cl)ccc23)c[nH]1)c1c[nH]c2cc(Cl)ccc12 |  |  |  |  | 1.5 nM | < 40% | 0% | < 40% | 0% |  |  |
| O=C1NC[C@@H](c2c[nH]c3cc(Br)ccc23)N[C@H]1c1c[nH]c2cc(Br)ccc12 (relative stereo) [CIS-3,4-DIHYDROHAMACANTHIN B] |  |  |  |  | 16 nM |  |  |  |  | 6.25 µg/mL (≈ 12.8 µM) | 12.5 µg/mL (≈ 25.6 µM) |
| O=C(c1nc(-c2c[nH]c3ccc(Br)cc23)c[nH]1)c1c[nH]c2ccc(Br)cc12 |  |  |  |  | 6.4 nM | < 40% | 0% | < 40% | 0% |  |  |
| O=C(c1ncc(-c2c[nH]c3cc(Br)ccc23)[nH]1)c1c[nH]c2cc(Br)ccc12 |  |  |  |  |  | < 40% | 0% | < 40% | 0% |  |  |
| O=C(c1nc(-c2c[nH]c3ccccc23)c[nH]1)c1c[nH]c2ccccc12 | inactive | inactive | inactive | inactive |  |  |  |  |  |  |  |
| O=C(c1nc(-c2c[nH]c3cc(F)ccc23)c[nH]1)c1c[nH]c2cc(F)ccc12 | inactive | inactive | inactive | inactive | 24 nM |  |  |  |  |  |  |
